Structures are written as SMILES.

What all share (type): functional
Assay [1] deals with Mus musculus. The assay can be described thus: Percent change in the weight after administering a dose of 100 mg/kg to mice bearing L1210 leukemia. In outline:
(§1)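 L1210 ascites cells were propagated in CDF₁ mice and 0.1 mL of a suspension at 10⁶ cells/mL in isotonic saline was implanted ip. Compound was given ip once daily for 6 consecutive days starting 24 h after implantation, as a fine suspension in Tween 80/saline (0.5 mL). Groups of five were used, with vehicle controls. The read-out was average body-weight change from onset to end of therapy.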

Assay [2] has as its system Mus musculus. Put plainly: Percent change in the weight after administering a dose of 150 mg/kg to mice bearing L1210 leukemia. In a few lines:
as §1

Assay [3] relates to Mus musculus. Put plainly: Percent change in the weight after administering a dose of 50 mg/kg to mice bearing L1210 leukemia. In a few lines:
as §1

The subject of assay [4] is Mus musculus. Put plainly: Average survival time of control mice bearing L1210 leukemia at a dose 50 mg/kg. In a few lines: (§2)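 L1210 ascites cells passaged in CDF1 mice, taken from 7-day donors, spun, diluted 10-fold in isotonic saline and set to 10^6 cells/mL by Coulter count; 0.1 mL given ip. Compound suspended in 2–3 drops 20% aqueous Tween 80 plus isotonic saline, 0.5 mL ip once daily for 6 days from 24 h after implant. Groups of five; vehicle-injected controls. %T/C = treated/control mean survival ×100.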

The test system of assay [5] is Mus musculus. The assay can be described thus: Average survival time of treated mice bearing the L1210 leukemia at a dose 100 mg/kg. In outline:
as §2

Assay [6] has as its system Mus musculus. Put plainly: Average survival time of treated mice bearing the L1210 leukemia at a dose 150 mg/kg. In outline:
as §2

Assay [7] concerns Mus musculus. The assay can be described thus: Average survival time of treated mice bearing the L1210 leukemia at a dose 50 mg/kg. In a few lines: as §2
Assay [8] has as its system Mus musculus. The assay can be described thus: Percentage of average survival time of control/treated mice bearing the L1210 leukemia at a dose 100 mg/kg. In outline:
as §2

In assay [9] the test system is Mus musculus. Put plainly: Percentage of average survival time of control/treated mice bearing the L1210 leukemia at a dose 150 mg/kg. In a few lines:
as §2

In assay [10] the test system is Mus musculus. The assay can be described thus: Percentage of average survival time of control/treated mice bearing the L1210 leukemia at a dose 50 mg/kg. In outline:
as §2

For assay [11], the system named is Mus musculus. The assay can be described thus: Average survival time of mice bearing L1210 leukemia at a dose 50 mg/kg. In a few lines:
as §2

Assay [12] has as its system Mus musculus. The assay can be described thus: Percentage of average survival time of control/treated mice bearing sarcoma 180 at a dose 50 mg/kg.
The subject of assay [13] is Mus musculus. Put plainly: Percentage of average survival time of control/treated mice bearing P388 leukemia at a dose 150 mg/kg.
Assay [14] has as its system Mus musculus. Put plainly: Percentage of average survival time of control/treated mice bearing sarcoma 180 at a dose 100 mg/kg.

As a reminder, the T/C is the result in the treated group divided by that in the control group, in per cent. For the compound `O=S(=O)(NNS(=O)(=O)c1ccccc1)c1ccccc1`, the figures for the Average weight change with Mus musculus [1], in the assay on Mus musculus [2] and in the assay with Mus musculus [3] were 5.8%, 0.8% and -0.3%, respectively. The Survival time with Mus musculus [4] amounted to 9.5 days; in the assay with Mus musculus [5] it was 9.2 days; with Mus musculus [6], 9.6 days; in the assay with Mus musculus [7], 9.2 days. The results for the T/C in the assay on Mus musculus [8], in the assay with Mus musculus [9] and in the assay with Mus musculus [10] were 97%, 101% and 97%, respectively.

As to `CN(NC(=O)c1ccccc1)C(=O)c1ccccc1`, the Average weight change with Mus musculus [1] was -2%; in the assay on Mus musculus [2], -2%; with Mus musculus [3], 2.5%. The Survival time in the assay on Mus musculus [4] is 9.5 days; in the assay with Mus musculus [5], 9.2 days; in the assay with Mus musculus [6] it was 9.2 days; in the assay with Mus musculus [7] it was 9.2 days. Besides, the T/C with Mus musculus [8], in the assay on Mus musculus [9] and in the assay with Mus musculus [10] was 97% in each case.

Take `Cc1ccc(S(=O)(=O)NN(C)S(=O)(=O)c2ccc(C)cc2)cc1`: the Average weight change in the assay on Mus musculus [1] stood at 0.8%; in the assay on Mus musculus [3], 3.7%. Further, the Survival time in the assay with Mus musculus [4] was found to be 9.5 days; with Mus musculus [11], 14 days. This compound came in with a T/C in the assay with Mus musculus [12] of 197%.

On to `CN(NS(=O)(=O)c1ccc(Cl)cc1)S(=O)(=O)c1ccc(Cl)cc1`, for which the Average weight change in the assay with Mus musculus [1] was determined as 1.3%; in the assay on Mus musculus [2], 6.9%; in the assay on Mus musculus [3] it was 4%. The results for the Survival time in the assay with Mus musculus [4] and in the assay on Mus musculus [7] were 9.5 days and 11.4 days, respectively. The results for the T/C in the assay on Mus musculus [8] and with Mus musculus [10] were 124% and 120%, respectively.

For the compound `COc1ccc(S(=O)(=O)NN(C)S(=O)(=O)c2ccc(OC)cc2)cc1`, the Average weight change was -1.6% in the assay on Mus musculus [1], 4.1% in the assay with Mus musculus [2] and 1.9% in the assay with Mus musculus [3]. This compound also returned a Survival time in the assay with Mus musculus [4] of 9 days. This compound registered a T/C in the assay on Mus musculus [13] of 136%.

Turning to `CN(NS(=O)(=O)c1ccccc1)S(=O)(=O)c1ccccc1`, the Average weight change in the assay with Mus musculus [1] is recorded as -5.2%; with Mus musculus [2], -13.5%; with Mus musculus [3] it was -4.8%. Also, the Survival time with Mus musculus [4] came out at 9 days; with Mus musculus [6] it was 9.4 days. The T/C in the assay on Mus musculus [14] is 203%.

Consider `CN(NS(=O)(=O)c1ccc2ccccc2c1)S(=O)(=O)c1ccc2ccccc2c1`, for which the Average weight change in the assay on Mus musculus [1] is -3.3%; with Mus musculus [2] it was 4.1%; in the assay on Mus musculus [3], 3%. Besides, the Survival time in the assay on Mus musculus [4] and in the assay on Mus musculus [6] was 9 days in each case.

Values taken from ChEMBL document CHEMBL1122985, “Synthesis and evaluation of N,N'-bis(arylsulfonyl)hydrazines as antineoplastic agents” (1985).
